The test system of data set [1] is U-87 MG. The data set is described as follows: Cytotoxicity against human U87MG cells assessed as reduction in cell survival measured after 72 hrs by MTT assay. The data set is classed as functional, cell-based, U-87MG ATCC. Conditions: for Activity: U-87MG ATCC. The method in brief: (§1)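 MTT viability on 2D cultures, U87-MG in DMEM and U251-MG in EMEM with […], both with 10% FBS and Pen Strep. 5000 cells seeded, then 72 h exposure to 500, 250, 100, 50, 25, 10 and 5 μM (DMSO at most […]). MTT 0.5 mg/mL for 1 h, formazan in DMSO read at 550 nm. Survival as % of control. IC50 determined graphically. At least triplicate.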

The nature of data set [2]: Half life in H2O/MeOH buffered with HEPES/NaCl at pH 7.4 in presence of alkyl radical scavenger TEMPOR by 31P[1H]-NMR analysis. The data set is classed as physicochemical. Conditions: for half-life: H2O/MeOH buffered with HEPES/NaCl; for t1/2: buffer.
The nature of data set [3]: Dissociation constant, pKa of the compound in 1:1 v/v D2O/CD3OD by 1H-NMR spectrometric method. Type of data set: physicochemical. The method in brief:
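Samples in D2O/CD3OD (1:1 v/v) were adjusted with DCl/NaOD to a series of pH* values, read on a meter calibrated with non-deuterated standards, and 1H-NMR was recorded at 400 MHz. Imidazole proton chemical shifts were plotted against pH* and fitted sigmoidally. The pKa* was converted by pH = 0.929 pH* + 0.42.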

Data set [4] is described as follows: n-octanol/phosphate buffered saline partition coefficient, log D of the compound at pH 7.4 by shake-flask method. The data set is classed as physicochemical. The method in brief:
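Shake-flask partition between pre-saturated n-octanol and PBS at pH 7.4. The aqueous phase was quantified by RP-HPLC on a 4.6 × 50 mm column, eluting with CH3CN/H2O (each with 0.1% TFA) from 10:90 to 100:0 over 10 min.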

A short description of data set [5]: Stability in H2O/MeOH buffered with HEPES/NaCl at pH 7.4 assessed as temperature. Conditions: buffer. The data set is classed as physicochemical.
Data set [6] is described as follows: Drug homolysis in H2O/MeOH buffered with HEPES/NaCl at pH 7.4 assessed as rate constant by measuring nitroxide level in presence of alkyl radical scavenger TEMPOR by 31P[1H]-NMR analysis.
In data set [7] the test system is U-251. The data set is described as follows: Cytotoxicity against human U251MG cells assessed as reduction in cell survival measured after 72 hrs by MTT assay. The data set is classed as functional, cell-based. The procedure, abridged:
as §1
(In general: Formazan colour is commonly taken as a measure of viable cells.)

Data set [8] is described as follows: Drug homolysis in H2O/MeOH buffered with HEPES/NaCl at pH 7.4 assessed as activation energy in presence of alkyl radical scavenger TEMPOR by 31P[1H]-NMR analysis.

The structures appear in SMILES notation.

The IC50 is the midpoint of a concentration-inhibition curve. The half-life is how long it takes for the measured level to halve. Usually pKa stands for the pH at which an ionisable group is half protonated. For orientation: logD means the decadic logarithm of the distribution of all forms, ionised or not, between an organic phase and buffer at a given pH.

Regarding `CCOP(=O)(OCC)C(N(OC(C)c1cc[n+](C)cc1)C(C)(C)C)C(C)(C)C` (stereo not given), the IC50 in data set [1] was 250 µM. The half-life in data set [2] was 0.75 h.
Turning to `CCOP(=O)(OCC)C(N(OC(C)c1ccncc1)C(C)(C)C)C(C)(C)C` (stereo not given), the pKa in data set [3] (1:1 v/v D2O/CD3OD, read-out: pKa) turned out to be 4.7.
`CCOP(=O)(OCC)C(N(OC(C)n1cc[n+](C)c1)C(C)(C)C)C(C)(C)C` (stereo in doubt; form 1): the logD in data set [4] (octanol/water) is listed as -0.1. Moreover, the IC50 in data set [1] lay in the range of 25 to 380 µM. The t1/2 in data set [2] stood at 5 yr. In data set [5], the T was 100 °C.
On to `CCOP(=O)(OCC)C(N(OC(C)c1cn(C)c[n+]1C)C(C)(C)C)C(C)(C)C` (stereo in doubt; form 1) [listing 1 of 2 here], for which the logD in data set [4] (n-octanol/phosphate buffered saline, read-out: logD) stood at 0.8. The IC50 in data set [1] was 25 to 380 µM. Also, the half-life in data set [2] was 25 h. Further, the T in data set [5] came out at 70 °C.
Compound `CCOP(=O)(OCC)C(N(OC(C)c1n(C)cc[n+]1C)C(C)(C)C)C(C)(C)C` (stereo in doubt; form 1) [listing 1 of 2 here] gave a logD in data set [4] (octanol/water) of -0.2. Moreover, in data set [1], the half-inhibitory concentration (IC50) is 25 to 380 µM. Besides, in data set [2], the t1/2 came to 10 h. Moreover, the T in data set [5] came out at 70 °C.
For the compound `CCOP(=O)(OCC)C(N(OC(C)c1cn(C)c[n+]1C)C(C)(C)C)C(C)(C)C` (stereo in doubt; form 1) [listing 2 of 2 here], the Activity entry in data set [1] and in data set [7] was “Dose-dependent effect” throughout. Moreover, the Kdiss in data set [6] amounted to 5.73 ×10⁻⁴ /s. Moreover, in data set [8], the Ea came to 27.7 kcal/mol.
Take `CCOP(=O)(OCC)C(N(OC(C)c1n(C)cc[n+]1C)C(C)(C)C)C(C)(C)C` (stereo in doubt; form 1) [listing 2 of 2 here]: the Activity entry in data set [1] and in data set [7] was “Dose-dependent effect” throughout. For the same compound, the Kdiss in data set [6] came out at 1.27 ×10⁻³ /s. Also, the Ea in data set [8] was determined as 27.1 kcal/mol.
Compound `CCOP(=O)(OCC)C(N(OC(C)n1ccnc1)C(C)(C)C)C(C)(C)C` (stereo in doubt; form 2) displayed a pKa in data set [3] of 5.81.
Turning to `CCOP(=O)(OCC)C(N(OC(C)n1cc[n+](C)c1)C(C)(C)C)C(C)(C)C` (stereo in doubt; form 2), the log distribution coefficient (logD) in data set [4] (octanol/water) amounted to 0.3.
In data set [4] (octanol/water), `CCOP(=O)(OCC)C(N(OC(C)c1cn(C)c[n+]1C)C(C)(C)C)C(C)(C)C` (stereo in doubt; form 2) [listing 1 of 2 here] displayed a logD of 0.4. The t1/2 in data set [2] worked out at 29 h. Besides, the T in data set [5] came out at 80 °C.
Compound `CCOP(=O)(OCC)C(N(OC(C)c1n(C)cc[n+]1C)C(C)(C)C)C(C)(C)C` (stereo in doubt; form 2) [listing 1 of 2 here] had a logD in data set [4] (octanol/water) of 0.5. The t1/2 in data set [2] is 3.4 h. In data set [5], the T was 60 °C.
`CCOP(=O)(OCC)C(N(OC(C)c1cn(C)c[n+]1C)C(C)(C)C)C(C)(C)C` (stereo in doubt; form 2) [listing 2 of 2 here]: the Activity result in data set [1] and in data set [7] was “Dose-dependent effect” throughout. Besides, the Kdiss in data set [6] worked out at 1.61 ×10⁻³ /s. The Ea in data set [8] is 27.7 kcal/mol.
Consider `CCOP(=O)(OCC)C(N(OC(C)c1n(C)cc[n+]1C)C(C)(C)C)C(C)(C)C` (stereo in doubt; form 2) [listing 2 of 2 here], for which the Activity entry in data set [1] and in data set [7] was “Dose-dependent effect” in each case. Besides, in data set [6], the Kdiss was 1.1 ×10⁻³ /s. In addition, the Ea in data set [8] was 26.4 kcal/mol.
Regarding `Cn1nnc2c(C(N)=O)ncn2c1=O` [TEMOZOLOMIDE], the IC50 in data set [7] (U-251, 72 h) turned out to be 455 µM.

The record behind these values is ChEMBL document CHEMBL4339209, “Chemical modifications of imidazole-containing alkoxyamines increase C-ON bond homolysis rate: Effects on their cytotoxic properties in glioblastoma cells” (Bioorg Med Chem, 2019).
